{
  "source": "paper PMC6105922",
  "about": "(Rheumatology (Oxford, England), 2018)",
  "key": {"urinary uric acid": {"system": "urinary uric acid", "assay": "Urinary uric acid excretion", "type": "in vivo, human", "conditions": "for FEUA (fractional excretion of uric acid) relative to baseline: data not shown; for Mean maximum ReUR (urinary uric acid excretion rate) relative to baseline: in vivo", "outline": "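Oral dosing was once daily after breakfast over 7-day periods in hyperuricaemic Japanese men. Total-catch urine was collected on days −1, 7, 14, 21 and 28, with 240 ml water drunk on rising, within 2 h before dosing. The urinary uric acid excretion rate (mg/h) and fractional excretion (%) were calculated per 24-h collection and compared with baseline.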"}, "serum urate (sUA)": {"system": "serum urate (sUA)", "assay": "Serum urate", "type": "in vivo, human", "conditions": "for Proportion of subjects with sUA ⩽6.0 mg/dl at 4 h after treatment: pooled cohorts"}, "[1]": {"assay": "Plasma and urine pharmacokinetics of verinurad", "type": "in vivo", "conditions": "human, oral", "outline": "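Japanese men with gout or asymptomatic hyperuricaemia (sUA ≥8 mg/dl) took oral drug once daily after breakfast, alone or with febuxostat 10, 20 or 40 mg, over 7-day periods. Serial plasma and total-catch urine were taken on days −1, 7, 14, 21 and 28. Plasma was protein-precipitated and urine water-diluted, both assayed by HPLC-MS/MS.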"}, "[2]": {"assay": "Safety: adverse events, serum creatinine, laboratory evaluations", "type": "in vivo, human", "outline": "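Males aged 21–65 were dosed orally once daily after breakfast for 7-day periods and followed to day 42. Monitoring covered adverse events (MedDRA v18.0), clinical laboratory tests including serum creatinine, vital signs, ECGs and physical examinations. An independent committee was to adjudicate serious renal events. Clinically relevant laboratory abnormalities were graded by Rheumatology Common Toxicity Criteria v2.0. Results are descriptive, in everyone given at least one dose.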"}},
  "data": [
    {"molecule": "Cc1nc(-c2ccc(OCC(C)C)c(C#N)c2)sc1C(=O)O", "note": "[febuxostat, reference compound]", "values": [
      {"measurement": "FEUA (fractional excretion of uric acid) relative to baseline", "setting": "urinary uric acid", "result": "reduced"},
      {"measurement": "Mean maximum ReUR (urinary uric acid excretion rate) relative to baseline", "setting": "urinary uric acid", "result": "reduced"},
      {"measurement": "Proportion of subjects with sUA ⩽6.0 mg/dl at 4 h after treatment", "setting": "serum urate (sUA); febuxostat 10 mg alone", "result": 20.8, "unit": "%"},
      {"measurement": "Proportion of subjects with sUA ⩽6.0 mg/dl at 4 h after treatment", "setting": "serum urate (sUA); febuxostat 40 mg alone", "result": 83.3, "unit": "%"}
    ]},
    {"molecule": "CC(C)(Sc1ccncc1-c1ccc(C#N)c2ccccc12)C(=O)O", "note": "[verinurad]", "values": [
      {"measurement": "FEUA (fractional excretion of uric acid) relative to baseline", "setting": "urinary uric acid", "result": "increased in a dose-dependent manner"},
      {"measurement": "Mean maximum ReUR (urinary uric acid excretion rate) relative to baseline", "setting": "urinary uric acid", "result": "increased"},
      {"measurement": "half-life", "setting": "[1]; plasma, mean t½, varying verinurad doses alone or in combination with febuxostat", "result": "13 to 24", "unit": "h"},
      {"measurement": "CL renal", "setting": "[1]; urine and plasma", "result": "12.4 to 15.1", "unit": "mL/min"},
      {"measurement": "Subjects achieving sUA ⩽6.0 mg/dl 4 h after treatment", "setting": "serum urate (sUA); verinurad 10 or 15 mg alone", "result": "All subjects"},
      {"measurement": "Subjects with sCr elevation ⩾1.5 × baseline", "setting": "[2]; verinurad 2.5 mg or verinurad 15 mg alone (cohort 5)", "result": "Two subjects"},
      {"measurement": "Tolerability", "setting": "[2]; verinurad 2.5 mg to 15 mg, no withdrawals due to adverse events", "result": "well tolerated"}
    ]},
    {"molecule": "CCc1oc2ccccc2c1C(=O)c1cc(Br)c(O)c(Br)c1", "note": "[benzbromarone]", "values": [
      {"measurement": "Subjects achieving sUA ⩽6.0 mg/dl 4 h after treatment", "setting": "serum urate (sUA); benzbromarone 50 mg alone", "result": "All subjects"},
      {"measurement": "sUA-lowering effect", "setting": "serum urate (sUA); benzbromarone 50 mg, Cohort 6", "result": "generally similar in sUA-lowering effect to verinurad 5 mg combined with febuxostat 20 mg"}
    ]}
  ]
}
